{"source": "ChEMBL document CHEMBL3763115", "about": "“Silibinin derivatives as anti-prostate cancer agents: Synthesis and cell-based evaluations” (Eur J Med Chem, 2016)", "key": {"[1]": {"tested_on": "LNCaP", "assay": "Antiproliferative activity against human LNCAP cells assessed as reduction in cell viability after 3 days by WST-1 cell proliferation assay", "type": "functional, cell-based", "details": "72 h", "summary_of_the_method": "(§1)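 Cells from ATCC; PC-3 and LNCaP grown in RPMI-1640, DU145 in EMEM, each with 10% FBS and 1% penicillin/streptomycin, 37 °C, 5% CO2. 3,200 cells per well, treated at 5 concentrations for 3 days with 0.25% DMSO as vehicle control. WST-1 reagent added, 3 h at 37 °C, absorbance read at 430 nm. IC50 from linear fit of at least five doses, mean of at least triplicates.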"}, "[2]": {"tested_on": "LNCaP", "assay": "Potency index, ratio of silibinin IC50 to compound IC50 for antiproliferative activity against human LNCAP cells", "type": "functional", "summary_of_the_method": "(§2)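 Ratio of silibinin IC50 to derivative IC50. Both come from the 3-day WST-1 assay run in parallel (5 doses, absorbance at 430 nm, IC50 from linear fit, at least triplicates).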"}, "[3]": {"tested_on": "PC-3", "assay": "Induction of apoptosis in human PC3 cells assessed as apoptotic cells at 30 uM after 16 hrs by F2N12S/Sytox A advanced staining based flow cytometry (reference value: 3%)", "type": "functional"}, "[4]": {"tested_on": "PC-3", "assay": "Induction of apoptosis in human PC3 cells assessed as necrotic cells at 20 uM after 16 hrs by F2N12S/Sytox A advanced staining based flow cytometry (reference value: 11%)", "type": "functional"}, "[5]": {"assay": "Cell cycle arrest in human PC3 cells assessed as accumulation at M phase at 20 uM after 30 hrs by propidium iodide staining based flow cytometry (reference value: 5%)", "type": "functional", "details": "PC-3", "summary_of_the_method": "(§3)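 PC-3 cells (RPMI-1640, 10% FBS), 200,000 per well, allowed 3 h to attach, then exposed to compound with DMSO as vehicle control. Attached and floating cells collected at 24 and 30 h, fixed in cold 80% ethanol for 30 min at 4 °C, treated with RNase for 30 min at 37 °C, and stained with propidium iodide. DNA content read by flow cytometry within 0.5–1 h.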"}, "[6]": {"assay": "Antiproliferative activity against human DU145 cells assessed as reduction in cell viability after 3 days by WST-1 cell proliferation assay", "type": "functional, cell-based", "details": "DU-145, 72 h", "summary_of_the_method": "as §1"}, "[7]": {"assay": "Cell cycle arrest in human PC3 cells assessed as accumulation at G0/G1 phase at 20 uM after 30 hrs by propidium iodide staining based flow cytometry (reference value: 55%)", "type": "functional", "details": "PC-3", "summary_of_the_method": "as §3"}, "[8]": {"tested_on": "PC-3", "assay": "Induction of apoptosis in human PC3 cells assessed as apoptotic cells at 10 uM after 16 hrs by F2N12S/Sytox A advanced staining based flow cytometry (reference value: 3%)", "type": "functional"}, "[9]": {"tested_on": "PC-3", "assay": "Induction of apoptosis in human PC3 cells assessed as viable cells at 20 uM after 16 hrs by F2N12S/Sytox A advanced staining based flow cytometry (reference value: 86%)", "type": "functional", "details": "PC-3, 16 h, read-out: Activity"}, "[10]": {"tested_on": "PC-3", "assay": "Induction of apoptosis in human PC3 cells after 16 hrs by F2N12S/Sytox A advanced staining based flow cytometry", "type": "functional, cell-based"}, "[11]": {"tested_on": "PC-3", "assay": "Induction of apoptosis in human PC3 cells assessed as necrotic cells at 30 uM after 16 hrs by F2N12S/Sytox A advanced staining based flow cytometry (reference value: 11%)", "type": "functional"}, "[12]": {"assay": "Cell cycle arrest in human PC3 cells assessed as accumulation at G0/G1 phase at 20 uM after 24 hrs by propidium iodide staining based flow cytometry (reference value: 49%)", "type": "functional", "details": "PC-3", "summary_of_the_method": "as §3"}, "[13]": {"tested_on": "PC-3", "assay": "Induction of apoptosis in human PC3 cells assessed as apoptotic cells at 20 uM after 16 hrs by F2N12S/Sytox A advanced staining based flow cytometry (reference value: 3%)", "type": "functional"}, "[14]": {"tested_on": "PC-3", "assay": "Induction of apoptosis in human PC3 cells assessed as viable cells at 40 uM after 16 hrs by F2N12S/Sytox A advanced staining based flow cytometry (reference value: 86%)", "type": "functional", "details": "PC-3, 16 h, read-out: Activity"}, "[15]": {"tested_on": "PC-3", "assay": "Induction of apoptosis in human PC3 cells assessed as viable cells at 10 uM after 16 hrs by F2N12S/Sytox A advanced staining based flow cytometry (reference value: 86%)", "type": "functional", "details": "PC-3, 16 h, read-out: Activity"}, "[16]": {"tested_on": "PC-3", "assay": "Induction of apoptosis in human PC3 cells assessed as apoptotic cells at 40 uM after 16 hrs by F2N12S/Sytox A advanced staining based flow cytometry (reference value: 3%)", "type": "functional"}, "[17]": {"tested_on": "PC-3", "assay": "Induction of apoptosis in human PC3 cells assessed as necrotic cells at 50 uM after 16 hrs by F2N12S/Sytox A advanced staining based flow cytometry (reference value: 11%)", "type": "functional"}, "[18]": {"assay": "Cell cycle arrest in human PC3 cells assessed as accumulation at S phase at 20 uM after 30 hrs by propidium iodide staining based flow cytometry (reference value: 5%)", "type": "functional", "details": "PC-3", "summary_of_the_method": "as §3"}, "[19]": {"assay": "Antiproliferative activity against human PC3 cells assessed as reduction in cell viability after 3 days by WST-1 cell proliferation assay", "type": "functional, cell-based", "details": "PC-3, 72 h", "summary_of_the_method": "as §1"}, "[20]": {"tested_on": "PC-3", "assay": "Induction of apoptosis in human PC3 cells assessed as viable cells at 30 uM after 16 hrs by F2N12S/Sytox A advanced staining based flow cytometry (reference value: 86%)", "type": "functional", "details": "PC-3, 16 h, read-out: Activity"}, "[21]": {"assay": "Potency index, ratio of silibinin IC50 to compound IC50 for antiproliferative activity against human PC3 cells", "type": "functional, PC-3", "summary_of_the_method": "as §2"}, "[22]": {"assay": "Cell cycle arrest in human PC3 cells assessed as accumulation at G2 phase at 20 uM after 24 hrs by propidium iodide staining based flow cytometry (reference value: 34%)", "type": "functional", "details": "PC-3", "summary_of_the_method": "as §3"}, "[23]": {"tested_on": "PC-3", "assay": "Induction of apoptosis in human PC3 cells assessed as viable cells at 50 uM after 16 hrs by F2N12S/Sytox A advanced staining based flow cytometry (reference value: 86%)", "type": "functional", "details": "PC-3, 16 h, read-out: Activity"}, "[24]": {"assay": "Potency index, ratio of silibinin IC50 to compound IC50 for antiproliferative activity against human DU145 cells", "type": "functional, DU-145", "summary_of_the_method": "as §2"}, "[25]": {"assay": "Cell cycle arrest in human PC3 cells assessed as accumulation at G2 phase at 20 uM after 30 hrs by propidium iodide staining based flow cytometry (reference value: 30%)", "type": "functional", "details": "PC-3", "summary_of_the_method": "as §3"}, "[26]": {"tested_on": "PC-3", "assay": "Induction of apoptosis in human PC3 cells assessed as necrotic cells at 10 uM after 16 hrs by F2N12S/Sytox A advanced staining based flow cytometry (reference value: 11%)", "type": "functional"}, "[27]": {"tested_on": "PC-3", "assay": "Induction of apoptosis in human PC3 cells assessed as apoptotic cells at 50 uM after 16 hrs by F2N12S/Sytox A advanced staining based flow cytometry (reference value: 3%)", "type": "functional"}, "[28]": {"assay": "Cell cycle arrest in human PC3 cells assessed as accumulation at M phase at 20 uM after 24 hrs by propidium iodide staining based flow cytometry (reference value: 8%)", "type": "functional", "details": "PC-3", "summary_of_the_method": "as §3"}, "[29]": {"assay": "Cell cycle arrest in human PC3 cells assessed as accumulation at S phase at 20 uM after 24 hrs by propidium iodide staining based flow cytometry (reference value: 8%)", "type": "functional", "details": "PC-3", "summary_of_the_method": "as §3"}, "[30]": {"tested_on": "PC-3", "assay": "Induction of apoptosis in human PC3 cells assessed as necrotic cells at 40 uM after 16 hrs by F2N12S/Sytox A advanced staining based flow cytometry (reference value: 11%)", "type": "functional"}}}
{"smiles": "CCOc1cc(O)c2c(=O)c(O)c(-c3ccc4c(c3)OC(c3ccc(O)c(OC)c3)C(CO)O4)oc2c1", "note": "(stereo not given)", "values": [{"measurement": "IC50", "setting": "[1]", "value": 2.58, "unit": "µM"}, {"measurement": "Ratio IC50", "setting": "[2]", "value": 17}, {"measurement": "Activity", "setting": "[3]", "value": 68, "unit": "%"}, {"measurement": "Activity", "setting": "[4]", "value": 13, "unit": "%"}, {"measurement": "Activity", "setting": "[5]", "value": 6, "unit": "%"}, {"measurement": "IC50", "setting": "[6]", "value": 7.59, "unit": "µM"}, {"measurement": "Activity", "setting": "[7]", "value": 61, "unit": "%"}, {"measurement": "Activity", "setting": "[8]", "value": 9, "unit": "%"}, {"measurement": "viability at 20 µM", "setting": "[9]", "value": 49, "unit": "%"}, {"measurement": "Activity", "setting": "[10]", "value": "Dose-dependent effect"}, {"measurement": "Activity", "setting": "[11]", "value": 25, "unit": "%"}, {"measurement": "Activity", "setting": "[12]", "value": 62, "unit": "%"}, {"measurement": "Activity", "setting": "[13]", "value": 38, "unit": "%"}, {"measurement": "viability at 40 µM", "setting": "[14]", "value": 4, "unit": "%"}, {"measurement": "viability at 10 µM", "setting": "[15]", "value": 84, "unit": "%"}, {"measurement": "Activity", "setting": "[16]", "value": 71, "unit": "%"}, {"measurement": "Activity", "setting": "[17]", "value": 27, "unit": "%"}, {"measurement": "Activity", "setting": "[18]", "value": 6, "unit": "%"}, {"measurement": "IC50", "setting": "[19]", "value": 3.25, "unit": "µM"}, {"measurement": "viability at 30 µM", "setting": "[20]", "value": 11, "unit": "%"}, {"measurement": "Ratio IC50", "setting": "[21]", "value": 22}, {"measurement": "Activity", "setting": "[22]", "value": 23, "unit": "%"}, {"measurement": "viability at 50 µM", "setting": "[23]", "value": 7, "unit": "%"}, {"measurement": "Ratio IC50", "setting": "[24]", "value": 12}, {"measurement": "Activity", "setting": "[25]", "value": 25, "unit": "%"}, {"measurement": "Activity", "setting": "[26]", "value": 7, "unit": "%"}, {"measurement": "Activity", "setting": "[27]", "value": 66, "unit": "%"}, {"measurement": "Activity", "setting": "[28]", "value": 7, "unit": "%"}, {"measurement": "Activity", "setting": "[29]", "value": 7, "unit": "%"}, {"measurement": "Activity", "setting": "[30]", "value": 25, "unit": "%"}]}
